Screens: PubChem, Sanford-Burnham Center for Chemical Genomics
SENP8 block-1 = SENP8 protease inhibition; Q96LD8; purified SENP8, Z-RLRGG-aminoluciferin cleavage, luminescence; inhibition, % at 10 µM; 330,000 tested, 1.2% active; in the data active = inhibition above about 50%
SENP7 inh = SENP7 protease inhibition; Q9BQF6; inhibition, % at 5 µM; AID 434973; 330,000 tested, 1.5% active; recombinant SENP7, Z-RLRGG-aminoluciferin luminescence, 40 min;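 active = inhibition above about 50% at the single test dose, limit read from the data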
SENP1 FRET inh = inhibitors of human SENP1 SUMO protease catalytic domain. Q9P0U3. recombinant SENP1 catalytic domain, CyPet-SUMO1-YPet FRET cleavage. inhibition, % at 10 µM. 360,000 tested, 0.21% active;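 active = inhibition at least 30% at 10 µM, raw YFP signal under a set limit, fluorescence ratio 0.5 to 1.5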
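system = hSENP1 catalytic domain, recombinant | reagent = SFCypet-SUMO1-SFYpet substrate at 25 nM | doses = one dose per compound, 10 µM, 0.5% DMSO | incubation = enzyme reaction for 50 min at room temperature, dark | measured by = FRET, CFP and YFP emission | controls = no-enzyme low, enzyme-DMSO high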
SENP6 inh = inhibitors of human SENP6 protease | AID 2599 | Q9GZR1 | Recombinant SENP6 catalytic domain, aminoluciferin luminescence | 330,000 tested, 1.8% active | inhibition, % at 10 µM;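 active = inhibition above about 50% at the single tested dose, limit read from the data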
Target sequence (Q9GZR1 628-1112 limits assumed): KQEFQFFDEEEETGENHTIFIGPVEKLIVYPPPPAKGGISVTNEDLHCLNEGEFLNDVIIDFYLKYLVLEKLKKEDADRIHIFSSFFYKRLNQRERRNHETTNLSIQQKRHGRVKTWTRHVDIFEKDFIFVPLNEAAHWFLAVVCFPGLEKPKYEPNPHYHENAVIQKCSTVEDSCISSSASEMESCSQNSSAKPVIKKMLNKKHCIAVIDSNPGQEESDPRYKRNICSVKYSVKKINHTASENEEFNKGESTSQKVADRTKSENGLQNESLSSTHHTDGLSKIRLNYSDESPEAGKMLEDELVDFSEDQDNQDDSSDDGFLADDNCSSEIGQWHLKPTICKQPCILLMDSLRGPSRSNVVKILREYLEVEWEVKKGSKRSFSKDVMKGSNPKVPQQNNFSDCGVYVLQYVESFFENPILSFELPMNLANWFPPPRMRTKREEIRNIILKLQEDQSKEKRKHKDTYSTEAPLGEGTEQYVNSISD
SENP8 block-2 = SENP8 (human) protease inhibition; recombinant SENP8, Nedd8 substrate fluorescence; inhibition, % at 20 µM; 360,000 tested, 0.64% active; AID 602440; in the data active = inhibition mostly above about 40%, no sharp cut-off; inactive = mostly below about 27%
A number is an active result; 0 = inactive; - = no result shown. An excerpt weighted towards active compounds, which were near 2.5% of everything screened.

SMILES	SENP8 block-1	SENP7 inh	SENP1 FRET inh	SENP6 inh	SENP8 block-2
Cc1ccc(N=Nc2ccc(O)c3ncccc23)cc1	-	-	0	-	43
NC(Cc1ccc(C(F)(F)F)cc1)c1csc(NC(=O)NCCc2ccccc2)n1 (centres undefined)	-	-	0	-	0
CSc1nc2sc3c(c2c(=O)n1C)CCC3	0	0	0	0	0
O=C(N/N=C/c1ccc([N+](=O)[O-])s1)c1ccccc1	0	0	0	50	0
CC(=O)NC(=S)Nc1ccc(-c2nc3ccc(C)cc3s2)cc1	0	0	0	0	0
O=C1CSC(=S)N1/N=C/c1ccc(O)c(O)c1O	0	0	0	0	53
COc1ccc(CCNCc2cc(C)n(-c3ccc(OC)cc3)c2C)cc1	0	0	0	0	46.2
Cc1ccc2oc(/N=C(\N)NC(=O)C3CC3)nc2c1	0	0	0	0	0
COc1ccc(-n2c(C)cc(SC)c(C(C)=O)c2=S)cc1	0	0	0	0	0
CC(=O)N(Cc1ccc(F)cc1)C1=C(NCCc2ccccc2)C(=O)c2ccccc2C1=O	0	0	0	0	76
COC[C@H](NS(=O)(=O)c1ccc(Br)cc1F)[C@@H](O)c1ccccc1	-	-	0	-	0
CN(C)c1ccc(/C=N/NC(=O)c2cc(=O)[nH]c3ccccc23)cc1	0	0	0	0	0
CN1C(=S)N(c2cccnc2)C(=O)/C1=C\c1ccc(N(C)C)cc1	-	-	61	-	0
CC1(C)Cc2ccccc2C2CC(O)C(=O)N21 (centres undefined)	0	0	0	0	40.5
C/C(=N\NC(=O)c1ccccc1[N+](=O)[O-])c1c(O)cc(C)oc1=O	0	0	0	0	0
Cc1ccc(C(=O)N/C(=C/c2ccc(Cl)cc2)C(=O)N2CCOCC2)cc1	0	0	0	0	0
CC(C)(C)NC(=O)C(c1cc2ccccc2o1)n1c(=O)c(-c2ccccc2)nc2ccccc21 (centres undefined)	-	-	0	-	0
O=C(COC(=O)c1ccccc1)Nc1ncc([N+](=O)[O-])s1	0	0	0	0	0
CC1=NN(c2ccccc2)C(=O)/C1=C/c1c(C)[nH]n(-c2ccc(C)cc2)c1=O	0	0	-	0	-
Cc1ccc(NC2=C(NC(=O)c3ccccc3)C(=O)c3ccccc3C2=O)cc1Cl	0	0	0	0	62
Nc1ccccc1Nc1ccccc1	0	0	49.1	0	0
COc1ccc(/C=C2\SC(=O)NC2=S)cc1OC	0	0	32	0	0
CCn1c2ccccc2c2cc(NC(=O)N3CCOCC3)ccc21	0	0	32	0	0
COc1ccc(OC(=O)c2ccncc2)cc1	0	0	0	0	0
COC1=CC(=O)c2c(ccc3ncnc(N)c23)C1=O	-	-	0	-	84
SMILES	SENP8 block-1	SENP7 inh	SENP1 FRET inh	SENP6 inh	SENP8 block-2
C/C(=N\NC(=O)c1cc2ccccc2cc1O)c1cc2ccccc2o1	0	0	0	0	0
CCN1/C(=C/c2ccc3cc(C)cc(C)c3[n+]2CC)Sc2cc(C)ccc21	-	-	0	-	23
CC1=NN(c2nc(-c3ccc(C)cc3)cs2)C(=O)C1N=Nc1cccc(O)c1 (centres undefined)	0	0	0	0	36
O=C(N/N=C/c1ccc(Br)cc1)c1ccc(Br)o1	65	77	0	86	0
O=C1C=C(c2ccccc2)CO1	-	-	0	-	0
O=C(Nc1cccc(S(=O)(=O)NCc2ccco2)c1)c1cccc(Cl)c1	0	0	0	0	0
COc1ccc(Cc2c3cc(OC)c(OC)cc3cc[n+]2C)cc1OC	0	0	0	0	60
CC(C)Cn1[nH]c2c3c(ccc2c1=O)C(=O)c1ccccc1C3=O	0	0	0	0	43
O=C(NCCc1ccccc1)c1ccc2c(=O)[nH]c3c(C(=O)NCC4CCCO4)sc(=S)n3c2c1 (centres undefined)	0	0	54	0	0
Brc1ccc(N=Nc2ccc3ccccc3n2)cc1	95.9	99.6	0	97.2	0
O=[N+]([O-])c1ccc(N=Nc2c(O)[nH]c3ccc(F)cc23)cc1	0	0	49	0	0
COc1ccc(C2C(=O)N(C3CCCCC3)CC(=O)N2Cc2ccc3c(c2)OCO3)cc1 (centres undefined)	0	0	0	100	0
NC(=O)C1CCN(C2=C(NS(=O)(=O)c3ccc(Br)cc3)C(=O)c3ccccc3C2=O)CC1	0	0	0	0	41
CN1CCS/C1=C\C=C1/SC(=S)N(CC(=O)O)C1=O	-	-	68	-	0
CCNC(=S)NS(=O)(=O)c1ccccc1	0	0	0	0	42
O=C(Cc1ccccc1)Nc1nc2ccccc2s1	0	0	0	0	0
Cc1occc1C(=O)N=Nc1c(O)n(C)c2ccccc12	0	75	0	73	0
O=[N+]([O-])c1ccccc1-c1ccc(C(=S)N2CCCCC2)o1	0	0	0	52	0
CCCCc1ccc(CC2S/C(=C(\C#N)C(=O)N3CCOCC3)N(c3ccccc3)C2=O)cc1 (centres undefined)	0	0	34	0	0
O=C1/C(=C\c2ccc(-c3ccccc3Cl)o2)SC(=S)N1CC1CCCO1 (centres undefined)	0	0	0	0	44
CCOC(=O)C1=C(C)NC(=O)C1CC(=O)O (centres undefined)	0	0	0	0	0
O=c1oc(C2(O)CCCCC2)cc2ccccc12	0	0	0	0	0
CCC(=O)Oc1ccc(NC(=O)c2ccco2)cc1	0	0	0	0	0
Cc1ccc(CN2CCN(Cc3cnn(-c4ccc(Cl)cc4)c3)CC2CCO)o1 (centres undefined)	0	0	0	0	0
COc1ccc(C(=O)/C=C/c2ccc(N3CCCCC3)c([N+](=O)[O-])c2)cc1	0	0	0	0	0
SMILES	SENP8 block-1	SENP7 inh	SENP1 FRET inh	SENP6 inh	SENP8 block-2
CCNC(=S)NS(=O)(=O)c1ccc(Cl)cc1	0	0	0	0	0
CC(O)C(=O)N/N=C/c1cccc2ccccc12 (centres undefined)	-	-	0	-	0
O=C1C(NS(=O)(=O)c2ccccc2)=C(N2CCN(c3ccc(F)cc3)CC2)C(=O)c2ccccc21	0	0	0	0	0
Cc1ccc(S(=O)(=O)NC(=O)C2(C)CCN2C(=O)COc2ccc(Cl)cc2)nc1 (centres undefined)	-	-	0	-	0
CCCCCCCCN1C(=O)[C@H](CC(=O)NCc2cccc3ccccc23)C[C@@]2(C(=O)OC)CC(C)(C)CC=C12	-	-	0	-	0
CCOC(=O)N1CCN(C2=C(NS(=O)(=O)c3ccccc3)C(=O)c3ccccc3C2=O)CC1	0	0	0	0	54
COc1ccc([C@@H]2CC(=O)c3c(O)cc(O)cc3O2)cc1O	0	0	0	0	0
COc1cccc(/C=N/NC(=O)c2cnn(-c3ccccc3)c2N)c1	71	81	0	83	0
Cc1nnc(Sc2cc(NCCO)c([N+](=O)[O-])c3nonc23)s1	-	-	0	-	0
O=C(Cc1nc(=O)c2ccccc2s1)Nc1ccccc1	0	92	0	0	0
